Screening data (PubChem BioAssay)
CHOP UPR activ: activators of apoptotic arm of unfolded protein response (CHOP); activation, % at 10 µM; 0.34% of 330,000 active; AID 449763; CHO-CHOP luciferase reporter, UPR activation, luminescence; percent of tunicamycin response over DMSO baseline;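 active = at 10 µM dose, activation of 40% or more, normalized to positive control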;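 also: 100% = tunicamycin at 10 µg/mL and 0% = DMSO alone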
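Test system: CHO CHOP reporter cells. Input: 500 CHO-CHOP cells per well. Medium: F12 with 10% FBS. Technique: luciferase luminescence. Measure: percent activation relative to tunicamycin control. Dosing: 10 µM compound, 0.5% DMSO. Timing: 16-18 h cell attachment, then 6 h compound exposure, 37 °C.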
Beta cell apopt: beta cell apoptosis inhibition. 0.8% of 300,000 active. INS-1E cytokine-induced death, ATP luminescence, 48 h; percent of positive-control rescue, neutral wells zero. AID 435005. protection from apoptosis, % (test concentration not listed);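 active = Every replicate reaches about 75%, or at least half do and their mean reaches it too, limit read from the data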;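 also: 0% = cytokine-treated negative control wells and 100% = positive control rescue; higher means more ATP so stronger rescue from cytokine killing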
CSC inhib: cancer stem cell inhibition | inhibition, % at 7.5 µM | 1.1% of 300,000 active | cancer stem cell-like cells viability, luminescence; in the data active = inhibition above about 75%; tested in HMLE shEcad cells
UPR XBP1 act: adaptive UPR (XBP1) activation. CHO-XBP1 luciferase reporter, IRE1-XBP1 UPR activation, luminescence; percent of tunicamycin response, DMSO as zero. activation, % at 20 µM. 0.33% of 330,000 active. AID 463104;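 active = versus positive control, 20 µM dose yields 30% or more activation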;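 also: 100% = tunicamycin at 10 µg/mL and 0% = DMSO only wells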
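Material: CHO cell line with stable XBP1 luciferase reporter; schedule: 16-18 h cell attachment at 37 °C, then 6 h compound exposure; signal: glow luminescence from Steady-Glo reagent; medium: serum-containing F12 medium, 10% FBS; benchmarks: tunicamycin 10 µg/mL and vehicle-only wells; read-out: percent activation relative to tunicamycin reference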
SKKanGAS inh: SKKanGAS growth inhibition; AID 1662; inhibition, % at 7.5 µM; 1.3% of 300,000 active; S. pyogenes SKKanGAS, kanamycin growth, BacTiter-Glo, 6 h;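 active = mean replicate score, as percent of positive control median, at least 50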;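 also: strain carries kanamycin resistance gene driven by streptokinase promoter and grows in 40 µg/ml kanamycin; loss of luminescence reflects streptokinase promoter inhibition or plain growth inhibition; 0% = median of DMSO wells and 100% = positive control at its reference dose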
Mdm2-MdmX inh: human Mdm2/MdmX binding inhibition. O15151+Q00987. SaOS-2 split-luciferase Mdm2/MdmX complementation, luminescence. inhibition, % at 8 µM. 3% of 330,000 active. AID 485346;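 active = inhibition of at least 50% at 8 µM in the primary screen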
Target sequence (O15151 whole entry, looked up): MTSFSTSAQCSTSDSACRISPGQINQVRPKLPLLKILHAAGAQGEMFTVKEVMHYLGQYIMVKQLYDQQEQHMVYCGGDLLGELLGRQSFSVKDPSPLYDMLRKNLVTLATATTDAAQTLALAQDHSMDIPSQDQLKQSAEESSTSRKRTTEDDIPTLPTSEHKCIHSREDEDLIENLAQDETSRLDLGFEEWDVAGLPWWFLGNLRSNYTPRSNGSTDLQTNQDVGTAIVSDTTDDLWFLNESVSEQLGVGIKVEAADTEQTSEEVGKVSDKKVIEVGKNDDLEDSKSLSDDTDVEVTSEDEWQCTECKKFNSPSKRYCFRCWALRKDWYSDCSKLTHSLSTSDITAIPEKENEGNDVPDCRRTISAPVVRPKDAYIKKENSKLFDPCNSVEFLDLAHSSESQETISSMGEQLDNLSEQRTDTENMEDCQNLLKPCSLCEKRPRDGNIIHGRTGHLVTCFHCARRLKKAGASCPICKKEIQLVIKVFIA
Target sequence (Q00987 whole entry, looked up): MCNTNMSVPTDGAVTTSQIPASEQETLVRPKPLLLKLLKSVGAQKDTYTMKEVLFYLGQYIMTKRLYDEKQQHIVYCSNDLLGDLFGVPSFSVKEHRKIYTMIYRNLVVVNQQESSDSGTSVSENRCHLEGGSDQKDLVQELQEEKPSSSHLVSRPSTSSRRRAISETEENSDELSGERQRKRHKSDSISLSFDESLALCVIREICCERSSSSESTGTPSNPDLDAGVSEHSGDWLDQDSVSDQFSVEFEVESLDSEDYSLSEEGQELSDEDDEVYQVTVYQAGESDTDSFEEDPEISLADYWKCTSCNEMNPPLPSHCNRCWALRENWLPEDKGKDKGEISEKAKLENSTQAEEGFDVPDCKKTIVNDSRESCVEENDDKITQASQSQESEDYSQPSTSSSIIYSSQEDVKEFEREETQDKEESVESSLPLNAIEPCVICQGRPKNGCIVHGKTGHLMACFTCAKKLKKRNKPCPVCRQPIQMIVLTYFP
Mdm2 MdmX conf: human Mdm2/MdmX binding inhibition, confirmed. shares compounds with Mdm2-MdmX inh. inhibition, % at 8 µM. 55% of 10,000 active. AID 489028. luminescent assay; in the data active = inhibition above about 40%
FLuc counter: inhibits full-length luciferase, flagging false Mdm2/MdmX hits | shares compounds with Mdm2-MdmX inh | SaOS-2 full-length luciferase counterscreen, luminescence | inhibition, % at 8 µM | 77% of 6,200 active | AID 504607;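 active = mean inhibition at 8 µM reaching about 37%, which flags the compound as non-specific, limit read from the data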;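 also: p53-null SaOS-2 cells with luciferase driven by a doxycycline-inducible promoter; compound on cells about two nights before reading with doxycycline added after day one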
* hit, by the source's call; ? = inconclusive; · = not tested or not shown. Rows were chosen to be rich in hits. Some 4.8% of all compounds tested hit in one or more screens of this group.

SMILES | CHOP UPR activ | Beta cell apopt | CSC inhib | UPR XBP1 act | SKKanGAS inh | Mdm2-MdmX inh | Mdm2 MdmX conf | FLuc counter
Cc1ccn2c(Nc3ccc4c(c3)OCO4)c(-c3ccccn3)nc2c1 | 8.9 | -0.2 | 0.7 | 3.5 | 96.5* | 78.9* | 69.0* | 36.5*
COc1ccc(-c2cc(C)no2)cc1S(=O)(=O)N1CCCN(Cc2ccccc2Cl)C1 | -0.5 | 3.4 | 5.8 | -2.5 | -2.0 | 34.5 | · | ·
COc1ccc(/C=C/C(=O)Nc2ccccc2C(=O)NCC(c2ccc(OC)cc2)N(C)C)cc1 (stereo not drawn) | 6.1 | · | -6.5 | 8.7 | 3.7 | 42.8 | · | ·
Cc1cc2ccccn2c1C(=O)c1cc([N+](=O)[O-])cc([N+](=O)[O-])c1 | 0.6 | 11.4 | -4.9 | -6.5 | 3.0 | -5.9 | · | ·
C(=N\N=C\c1ccncc1)/c1ccncc1 | -2.1 | 1.8 | 6.2 | 0.0 | 1.1 | 6.9 | · | ·
O=C(N1CCN(Cc2ccc3c(c2)OCO3)CC1)C(Cl)(Cl)Cl | 1.0 | 1.6 | 10.8 | 1.9 | -14.9 | 16.3 | · | ·
CCOc1ccc(CN(C)CC(O)COC(c2ccc(OC)cc2)c2ccc(OC)cc2)cc1 (stereo not drawn) | 2.0 | -0.5 | -3.5 | 0.7 | 11.0 | 59.4* | 28.9 | ·
Cc1cc(C)cc(NC(=O)CCn2c(=S)[nH]c3ccccc3c2=O)c1 | 2.6 | 8.9 | -10.8 | -0.6 | 2.6 | 64.6* | 15.2 | ·
O=C(CN1C(=O)/C(=C\c2cccc(Cl)c2)Oc2ccccc21)N1CCN(c2ccccn2)CC1 | 5.2 | 0.3 | 20.1 | 29.2 | 1.0 | 64.6* | 12.8 | ·
COc1ccc(S(=O)(=O)Nc2cccc(-c3ccc4nncn4n3)c2)cc1F | -2.7 | -1.7 | 53.9 | 3.5 | 1.8 | 50.1* | 66.0* | 60.6*
CC(C)CN(C(=O)c1ccc(S(=O)(=O)N2CCCC2)cc1)C1CCS(=O)(=O)C1 (stereo not drawn) | -0.7 | 0.4 | -3.8 | -0.1 | 1.5 | 21.6 | · | ·
CCN1C(=O)c2cccc3c(S(=O)(=O)Nc4ccccc4OC)ccc1c23 | 1.0 | 1.0 | · | -0.2 | -5.7 | 56.2* | 43.3* | 79.2*
COc1cc2oc(=O)cc(-c3cccc(-c4cccc(C)c4)c3)c2c(OC)c1OC | 0.4 | · | · | -2.4 | · | 62.1* | 18.4 | ·
COc1cc(OC)cc(C(=O)NC(C)CNc2ccc(Cl)cc2[N+](=O)[O-])c1 (stereo not drawn) | -0.6 | -2.5 | -6.4 | -2.6 | -1.8 | 18.5 | · | ·
O=C(Nc1ccc2nc3n(c(=O)c2c1)CCCC3)c1cc([N+](=O)[O-])ccc1F | 12.6 | 28.1 | -2.0 | -0.9 | 7.3 | 100.4* | 91.0* | 52.4*
COc1ccc2sc(-c3ccc(N(C)C)cc3)c(C#CC(C)(C)O)c2c1 | 5.5 | -5.2 | 66.2 | 3.8 | · | 25.9 | · | ·
CNNC(=S)Nc1cccc(C(F)(F)F)c1 | -1.8 | -4.0 | 1.5 | -3.4 | -4.2 | -13.1 | · | ·
N#Cc1nccnc1S(=O)(=O)c1cccs1 | -8.7 | 19.9 | 14.1 | -8.9 | 37.7 | 74.4* | 47.2* | -0.5
CN(C)C(=O)N1CCN(C(=O)c2ccccc2Sc2ccccc2C#N)CC1 | -0.1 | 10.1 | 4.4 | -0.3 | 5.5 | 52.8* | -6.8 | ·
COc1cc(OC)c2c(-c3cccc(-c4ccc(C#N)cc4)c3)cc(=O)oc2c1 | 2.0 | · | · | 5.5 | · | 42.7 | · | ·
O=C(Nc1ccc(N2CCN(C(=O)c3cccs3)CC2)cc1)c1ccc([N+](=O)[O-])o1 | 33.0 | -10.4 | 100.0* | -7.2 | 39.7 | 72.0* | 80.0* | 38.6*
O=C(N/N=C/c1cccs1)c1cccc(NC(=O)c2ccc(Cl)cc2)c1 | -0.8 | 67.2 | ? | 13.0 | 4.0 | 57.0* | 2.9 | ·
O=C(COC(=O)c1cc([N+](=O)[O-])ccc1N1CCOCC1)Nc1ccc(Cl)cn1 | -0.2 | 37.9 | 86.1* | -5.6 | 28.6 | 76.3* | 58.0* | 68.2*
Cc1ccc2nc(/C(C#N)=C\c3ccc([N+](=O)[O-])o3)[nH]c2c1 | -8.4 | 101.9* | 2.8 | -8.7 | 89.5* | 96.9* | 75.0* | 29.9
Cc1ccccc1C(=O)N1CCN(c2ccc(NC(=O)c3cccc(OC(C)C)c3)cc2)CC1 | -0.2 | 10.5 | -5.9 | -6.0 | 11.1 | 53.1* | 44.8* | 55.5*
SMILES | CHOP UPR activ | Beta cell apopt | CSC inhib | UPR XBP1 act | SKKanGAS inh | Mdm2-MdmX inh | Mdm2 MdmX conf | FLuc counter
O=C(O)c1ccccc1C(=O)Nc1ccc(-n2ccc(C(F)(F)F)n2)cc1 | 0.2 | -9.5 | -4.7 | -5.0 | -4.0 | -22.1 | · | ·
Cc1c(S(=O)(=O)N2CCCCC2)c(=O)n(C)c(=O)n1C | 0.9 | · | -2.2 | 0.1 | -8.0 | 22.3 | · | ·
Cc1cc(C)nc(SCC(=O)Nc2ncc(Cc3ccc(Cl)c(Cl)c3)s2)n1 | -0.9 | 23.1 | 10.6 | 4.1 | -5.7 | 51.9* | 13.2 | ·
CC1=NN(c2ccccc2)C(=O)/C1=C/C=C/c1ccc(N(C)C)cc1 | · | · | · | · | -8.8 | · | · | ·
O=C(Nc1nccs1)c1ccc(Br)s1 | 3.9 | -5.0 | 8.3 | -1.7 | 0.5 | -37.8 | · | ·
O=[N+]([O-])c1ccc(/C=N/n2cnc3ccccc32)s1 | 15.6 | 112.0* | 99.7* | 6.2 | 14.1 | 70.2* | 59.5* | 9.6
COc1ccc(S(=O)(=O)Nc2ccc3c(c2)C(=O)N([C@H](C)CO)C[C@H](C)[C@@H](CN(C)S(=O)(=O)c2ccc(F)cc2)O3)cc1 | 0.7 | -0.4 | -15.1 | -2.3 | · | -28.6 | · | ·
COc1ccc(NC(=O)CCNS(=O)(=O)c2ccc(Cl)c([N+](=O)[O-])c2)cc1S(N)(=O)=O | 1.7 | -6.2 | -6.9 | 3.0 | 0.2 | 9.9 | · | ·
CCOC(=O)CC1COCCN1C(=O)c1cc(COc2ccc(F)cc2Cl)on1 (stereo not drawn) | 5.6 | -2.3 | 6.4 | -1.3 | -11.1 | 0.8 | · | ·
CC1CCC2(CC1)NC(=O)N(CC(=O)NCCc1ccc(F)cc1)C2=O (stereo not drawn) | 0.1 | · | · | 0.2 | · | 1.0 | · | ·
CCOC(=O)C1(C)Oc2ccccc2C(C(=O)OC)=C1C(=O)OC (stereo not drawn) | 4.8 | · | · | 1.2 | · | 1.6 | · | ·
O=C(CCc1ccccc1)N1CCCC(Nc2ccc(F)cc2)C1 (stereo not drawn) | -0.8 | 0.3 | -3.6 | -4.5 | 1.5 | 12.1 | · | ·
CC(=O)Nc1ccc(NC(=O)c2cccc3ccccc23)cc1 | 3.2 | -6.0 | -0.2 | -3.0 | -21.5 | 12.0 | · | ·
CCOC(=O)c1c(C)oc2ccc(O)c(CN(C)C)c12 | 3.1 | 0.8 | -14.9 | 1.3 | 1.3 | 24.6 | · | ·
NNC(=O)c1cc2cc3ccccc3nc2s1 | 3.4 | 11.3 | 5.7 | 4.3 | 12.1 | -1.7 | · | ·
CCN(CC)c1ccc(/C=N/NC(=O)c2cccc(S(=O)(=O)Nc3ccccc3OC)c2)c(O)c1 | -1.1 | 90.7* | 108.1* | 0.1 | 16.7 | 77.2* | 78.5* | 14.6
COc1ccc(S(=O)(=O)Nc2cc3c(cc2C(C)=O)OCO3)cc1 | -1.4 | 2.7 | 62.1 | 0.1 | 18.1 | 63.1* | 50.9* | 63.3*
